{
  "source": "ChEMBL document CHEMBL1933059",
  "about": "“Imidazo [4,5f][1,10] phenanthroline derivatives as inhibitor of c-myc gene expression in A549 cells via NF-κB pathway” (Bioorg Med Chem Lett, 2012)",
  "key": {"[1]": {"test_system": "A549", "test": "Cytotoxicity against human A549 cells after 72 hrs by MTT assay", "type": "functional, cell-based", "details": "A549, 72 h", "in_short": "(§1)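 MTT growth-inhibition assay; IC50 values given as mean ± SD of triplicates.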"}, "[2]": {"test_system": "A-375", "test": "Cytotoxicity against human A375 cells after 72 hrs by MTT assay", "type": "functional, cell-based", "details": "A-375, 72 h", "in_short": "as §1"}, "[3]": {"test_system": "HepG2", "test": "Cytotoxicity against human HepG2 cells after 72 hrs by MTT assay", "type": "functional, cell-based", "details": "HepG2, 72 h", "in_short": "as §1"}, "[4]": {"test_system": "A549", "test": "Down regulation of c-myc gene expression in human A549 cells after 24 to 48 hrs by qRT-PCR analysis", "type": "functional, cell-based"}, "[5]": {"test_system": "A549", "test": "Induction of apoptosis in human A549 cells at 1 uM after 24 hrs by annexinV-propidium iodide staining-based flow cytometric analysis (reference value: 10.81%)", "type": "functional"}, "[6]": {"test_system": "A549", "test": "Induction of apoptosis in human A549 cells at 5 uM after 24 hrs by annexinV-propidium iodide staining-based flow cytometric analysis (reference value: 10.81%)", "type": "functional"}, "[7]": {"test": "Cytotoxicity against human HO8910 cells after 72 hrs by MTT assay", "type": "functional, cell-based", "details": "HO-8910, 72 h", "in_short": "as §1"}, "[8]": {"test_system": "A549", "test": "Inhibition of NFkappa B in human A549 cells assessed as down regulation of NF-kappaB p65 protein expression at 1 to 5 uM by Western blot analysis", "type": "cell-based", "details": "TDE = time-dependent effect", "in_short": "(§2)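 A549 cells treated at 1, 2.5 and 5 μM. Timepoints: IκBα 24 h, p65 24 h, c-myc 24 and 48 h. Total cell lysates resolved on 10% polyacrylamide gels and immunoblotted with protein-specific antibodies. β-actin and GAPDH serve as internal controls. Mean ± SD of triplicates.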"}, "[9]": {"test_system": "A549", "test": "Inhibition of NFkappa B in human A549 cells assessed as decrease in c-myc protein expression after 24 to 48 hrs by Western blot analysis", "type": "cell-based", "in_short": "as §2"}, "[10]": {"test_system": "Bel-7402", "test": "Cytotoxicity against human Bel7402 cells after 72 hrs by MTT assay", "type": "functional, cell-based", "details": "Bel-7402, 72 h", "in_short": "as §1"}, "[11]": {"test_system": "A549", "test": "Induction of IkappaBalpha protein expression in human A549 cells after 24 hrs by Western blot analysis", "type": "functional, cell-based", "in_short": "as §2"}, "[12]": {"test": "Cytotoxicity against human CNE1 cells after 72 hrs by MTT assay", "type": "functional, cell-based", "details": "CNE", "in_short": "as §1"}, "[13]": {"test_system": "A549", "test": "Inhibition of NFkappa B in human A549 cells assessed as down regulation of NF-kappaB p65 protein expression after 24 hrs by Western blot analysis", "type": "cell-based", "in_short": "as §2"}, "[14]": {"test_system": "A549", "test": "Induction of apoptosis in human A549 cells at 2.5 uM after 24 hrs by annexinV-propidium iodide staining-based flow cytometric analysis (reference value: 10.81%)", "type": "functional"}, "[15]": {"test_system": "A549", "test": "Inhibition of NFkappa B in human A549 cells assessed as decrease in c-myc protein expression at 1 to 5 uM by Western blot analysis", "type": "cell-based", "details": "TDE = time-dependent effect", "in_short": "as §2"}},
  "data": [
    {"smiles": "Cc1ccc(-c2nc3c4cccnc4c4ncccc4c3[nH]2)cc1", "values": [
      {"measurement": "IC50", "setting": "[1]", "value": 1330, "unit": "nM"}
    ]},
    {"smiles": "CCOc1ccc(-c2nc3c4cccnc4c4ncccc4c3[nH]2)cc1", "values": [
      {"measurement": "IC50", "setting": "[1]", "value": 1960, "unit": "nM"}
    ]},
    {"smiles": "COc1ccc(-c2nc3c4cccnc4c4ncccc4c3[nH]2)cc1", "values": [
      {"measurement": "IC50", "setting": "[1]", "value": 1360, "unit": "nM"}
    ]},
    {"smiles": "Brc1ccc(-c2nc3c4cccnc4c4ncccc4c3[nH]2)cc1", "values": [
      {"measurement": "IC50", "setting": "[2]", "value": 980, "unit": "nM"},
      {"measurement": "IC50", "setting": "[1]", "value": 850, "unit": "nM"},
      {"measurement": "IC50", "setting": "[3]", "value": 4300, "unit": "nM"},
      {"measurement": "Activity", "setting": "[4]", "value": "Dose-dependent effect"},
      {"measurement": "Activity", "setting": "[5]", "value": 35.26, "unit": "%"},
      {"measurement": "Activity", "setting": "[6]", "value": 50.94, "unit": "%"},
      {"measurement": "IC50", "setting": "[7]", "value": 1560, "unit": "nM"},
      {"measurement": "inhibition", "setting": "[8]", "value": "tde"},
      {"measurement": "inhibition", "setting": "[9]", "value": "Dose-dependent effect"},
      {"measurement": "IC50", "setting": "[10]", "value": 5800, "unit": "nM"},
      {"measurement": "Activity", "setting": "[11]", "value": "Dose-dependent effect"},
      {"measurement": "IC50", "setting": "[12]", "value": 1200, "unit": "nM"},
      {"measurement": "inhibition", "setting": "[13]", "value": "Dose-dependent effect"},
      {"measurement": "Activity", "setting": "[14]", "value": 43.26, "unit": "%"},
      {"measurement": "inhibition", "setting": "[15]", "value": "tde"}
    ]},
    {"smiles": "CCCOc1ccc(-c2nc3c4cccnc4c4ncccc4c3[nH]2)cc1", "values": [
      {"measurement": "IC50", "setting": "[1]", "value": 18000, "unit": "nM"}
    ]},
    {"smiles": "Fc1ccc(-c2nc3c4cccnc4c4ncccc4c3[nH]2)cc1", "values": [
      {"measurement": "IC50", "setting": "[1]", "value": 1090, "unit": "nM"}
    ]},
    {"smiles": "Clc1ccc(-c2nc3c4cccnc4c4ncccc4c3[nH]2)cc1", "values": [
      {"measurement": "IC50", "setting": "[1]", "value": 1060, "unit": "nM"}
    ]},
    {"smiles": "CCCCOc1ccc(-c2nc3c4cccnc4c4ncccc4c3[nH]2)cc1", "values": [
      {"measurement": "IC50", "setting": "[1]", "value": 35500, "unit": "nM"}
    ]},
    {"smiles": "CC(C)Oc1ccc(-c2nc3c4cccnc4c4ncccc4c3[nH]2)cc1", "values": [
      {"measurement": "IC50", "setting": "[1]", "value": 31900, "unit": "nM"}
    ]},
    {"smiles": "FC(F)(F)c1ccc(-c2nc3c4cccnc4c4ncccc4c3[nH]2)cc1", "values": [
      {"measurement": "IC50", "setting": "[1]", "value": 1730, "unit": "nM"}
    ]}
  ]
}
